Shown are actives, neighbours in structure and some others; about 1.8% of the full set was active somewhere.
CHRM4 agonist = human M4 muscarinic receptor agonists, primary screen, CHO-K1 cells, Fluo-8 calcium fluorescence; CHO-K1 hM4/Gqi5; vehicle 0%, full acetylcholine response 100%; activation, % at 3 µM; 360,000 compounds, 0.14% hits;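 active = activation above the run mean over all test wells plus 3 SD, cut at about 32% in these data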;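 also: peak over basal fluorescence ratio per well then scaled between controls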
M5 antag = human M5 muscarinic receptor antagonists, primary screen, CHO cells, Fluo-8 calcium fluorescence | Muscarinic acetylcholine receptor M5 (Homo sapiens), P08912 | CHO-hM5 cells, ACh EC80 | inhibition, % at 3 µM | 360,000 compounds, 0.59% hits;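 active = inhibition above a per-plate cutoff, the mean of that plate's test compounds plus 3 SD, cut at about 27% in these data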
Target sequence (P08912 whole entry, looked up): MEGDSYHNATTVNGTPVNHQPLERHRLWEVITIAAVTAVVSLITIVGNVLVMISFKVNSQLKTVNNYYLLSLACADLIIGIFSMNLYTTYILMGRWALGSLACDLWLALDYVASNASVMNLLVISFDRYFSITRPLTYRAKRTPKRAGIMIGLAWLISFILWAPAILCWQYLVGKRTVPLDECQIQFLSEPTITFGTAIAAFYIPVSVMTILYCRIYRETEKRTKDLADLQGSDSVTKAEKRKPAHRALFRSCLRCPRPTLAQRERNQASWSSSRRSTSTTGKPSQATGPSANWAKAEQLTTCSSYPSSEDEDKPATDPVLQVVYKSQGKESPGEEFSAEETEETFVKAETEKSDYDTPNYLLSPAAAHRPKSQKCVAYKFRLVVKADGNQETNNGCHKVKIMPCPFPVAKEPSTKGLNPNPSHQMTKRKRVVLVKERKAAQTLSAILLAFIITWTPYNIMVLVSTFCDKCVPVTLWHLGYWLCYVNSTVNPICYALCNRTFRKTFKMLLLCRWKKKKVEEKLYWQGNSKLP
CHRM4 antagonist = human M4 muscarinic receptor antagonists, primary screen, CHO cells, Fluo-8 calcium fluorescence | inhibition, % at 3 µM | 360,000 compounds, 0.73% hits | Muscarinic acetylcholine receptor M4 (Homo sapiens), P08173 | CHO-hM4 cells, ACh EC80;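 active = inhibition above its plate's cutoff, the mean inhibition of sample wells plus 3 SD, cut at about 27% in these data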
M5 ag = human M5 muscarinic receptor agonists, primary screen, CHO-K1 cells, Fluo-8 calcium fluorescence. Muscarinic acetylcholine receptor M5 (Homo sapiens), P08912. CHO-K1 hM5 cells; 0% DMSO wells, 100% maximal acetylcholine response. activation, % at 3 µM. 360,000 compounds, 0.19% hits;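 active = activation above the run's mean over test compounds plus 3 SD, cut at about 23% in these data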;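 also: signal is peak over basal fluorescence ratio across the kinetic read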
CHRM5 PAM = human M5 muscarinic receptor positive allosteric modulators, primary screen, CHO-K1 cells, Fluo-8 calcium fluorescence; Muscarinic acetylcholine receptor M5 (Homo sapiens), P08912; CHO-K1 hM5, ACh EC20 PAM; 0% = ACh EC20, 100% = ACh EC100; activation, % at 3 µM; 360,000 compounds, 0.3% hits; AID 624038, 2012;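 active = activation above the run cutoff, the mean activation of all test compounds plus 3 SD, cut at about 18% in these data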
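Assay system – human M5 receptor in CHO-K1 cells · Read-out – % activation, ACh-normalized · Technique – Fluo-8 calcium fluorescence · Dosing – single-point, 3 µM nominal · Incubation – Fluo-8 loading 80 min at 37 °C plus 30 min room temperature · Repeats – singlicate, one well per test compound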
CHRM4 PAM = human M4 muscarinic receptor positive allosteric modulators, primary screen, CHO-K1 cells, Fluo-8 calcium fluorescence; Muscarinic acetylcholine receptor M4 (Homo sapiens), P08173; activation, % at 3 µM; 360,000 compounds, 0.4% hits; CHO-K1 hM4/Gqi5, ACh EC20; 0% = ACh EC20, 100% = maximal ACh;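 active = activation above its plate's cutoff, the mean activation of sample wells plus 3 SD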
Each line names hits and unclear results; the compound was inactive in the other large screens.

Cc1cccc2cc(CN(CCN(C)C)C(=S)Nc3ccccc3)c(=O)[nH]c12	CHRM5 PAM 23.6, CHRM4 PAM 35.9
O=C(NCc1ccncc1)Nc1cccc(Cl)c1	none
CC1CCC(C(C)C)C(OC(=O)C[n+]2cc(-c3ccc(Cl)cc3)n3c2CCCCC3)C1 (stereo not given)	M5 antag 75
COc1cc(/C=C(/C#N)C(=O)NC(C)c2ccccc2)cc(OC)c1O (stereo not given)	CHRM4 agonist 33
CCCOC(=O)C1=C(C)OC23OC(N)=C(C#N)C12C(=O)c1ccccc13 (stereo not given)	CHRM4 antagonist 34.5
O=S(=O)(Nc1ccccc1OC(F)F)c1ccc(S(=O)(=O)N2CCCC2)cc1	none
C=CCC(CC=C)(NC(=O)c1ccccc1C)c1ccccc1	CHRM5 PAM 41
COc1cccc(CNC(=O)CN2C(=O)c3ccccc3S2(=O)=O)c1	CHRM4 PAM 25
CCOC(=O)Nc1ccc2c(c1)N(C(=O)CCN1CCN(C)CC1)c1ccccc1S2	none
CCOC(=O)C1CCCN(CC(=O)c2ccc(F)cc2)C1 (stereo not given)	M5 ag 27
Clc1cccc2c1Sc1ccccc1CC2N1CCNCC1 (stereo not given)	M5 antag 78, CHRM4 antagonist 68
O=C1C(=C2CCc3ccccc32)Cc2ccccc21	none
CC(=O)Nc1ccc(OCC(O)CN2CCN(c3ccc(F)cc3)CC2)cc1 (stereo not given)	none
NC(=O)c1c(NC(=O)Cn2cnc([N+](=O)[O-])n2)sc2c1CCCC2	CHRM4 antagonist 28
CCCCNC(=S)Nc1ccc(Cl)cc1	none
Cc1ccc2c(C(=O)CN3CCCCC3)c(C)[nH]c2c1	none
CCOc1ccc(S(=O)(=O)N=C(c2ccccc2)N2CCOCC2)cc1	none
CCOC(=O)c1sc(NC(=O)CN2C(=O)NC3(CCCCCCC3)C2=O)c(C(=O)OCC)c1C	CHRM4 antagonist 27.3
N#Cc1ccc(NC(=O)Nc2cccc(C#N)c2)cc1	M5 antag 31.9
Cc1cnc(C(=O)OC(C)C(=O)Nc2cccc3ccccc23)cn1 (stereo not given)	none
CC(=O)c1c(C)[nH]c(C(=O)O)c1C	none
CCC1CCCCN1CCCNC(=O)C1CCCN(c2nn3c(=O)cc(C)nc3s2)C1 (stereo not given)	none
CC(C)[C@@H]1Cc2[nH][nH]c(=O)c2[C@H](C(C)C)O1	none
Cc1ccc(-c2csc(N3CCN(CCCn4c(-c5ccncc5)nc5ccccc54)CC3)n2)cc1	none
Cc1ccc(-c2csc(N3CCC[C@@H]3C(=O)NCCn3c(-c4ccncc4)nc4ccccc43)n2)cc1	CHRM4 antagonist 48
CN(C1CCCCC1)S(=O)(=O)c1cc2c(cc1Cl)NC(=O)CO2	none
CC(C)N(Cc1ccccc1)C(=O)CN1C(=O)NC2(CCOc3ccccc32)C1=O (stereo not given)	none
COc1ccc(NS(=O)(=O)c2ccc3c(c2)CCC(=O)N3)cc1O	none
CC(=O)c1cccc(S(=O)(=O)N2CCC(C(=O)O)CC2)c1	none
COc1ccc(-c2nc(C(=O)O)cs2)cc1OC	CHRM5 PAM 26.2
O=C(O)CN1C(=O)CSc2ccccc21	none
Cc1ccc(S(=O)(=O)c2ccc([N+](=O)[O-])o2)cc1	CHRM4 antagonist 36.1
Cc1cccc(Nc2nnc(SCC(=O)Nc3cccnc3Cl)s2)c1	none
COC(=O)c1cc(Oc2ccc(C(=O)OC)cc2N)cc(C(=O)OC)c1	CHRM4 PAM 20
Cn1c(=O)c2cc(NC(=S)NC3CC3)ccc2n1Cc1cccc(C(F)(F)F)c1	none
O=C(Nc1cnc2ccccc2c1)N1CCOCC1	CHRM4 PAM 19.6
CCCCNC(=O)c1nc(C2CCN(S(=O)(=O)c3ccc(S(C)(=O)=O)cc3)CC2)oc1-c1ccccc1	M5 antag 30
COc1cccc(NC(=O)CSC2=C(C#N)C(c3ccco3)C3=C(CCCC3=O)N2)c1 (stereo not given)	none
O=C(Nc1ccc(Br)c(C(F)(F)F)c1)c1ccc(C(F)(F)F)cc1	M5 antag 31, CHRM4 antagonist 34
COc1cccc(CN(C)C(=O)c2cc(-c3ccc(OC)c(OC)c3)nc3ccccc23)c1	M5 antag 28.1, CHRM4 antagonist 30.0
COc1ccccc1CCNC(=O)C(=O)c1cn(CC(=O)N2CCCC2)c2ccccc12	none
CCOc1ccc(OCC)c(NC(=O)c2nnn(CC(=O)Nc3cc(C)cc(C)c3)c2N)c1	none
COc1ccc(N2C(=O)CC(Cc3ccccc3)C2=O)cc1 (stereo not given)	none
C[C@H](NC(=O)Nc1ccccc1F)C(=O)O	none
CCN(CC)c1ccc(/C=N/NC(=O)c2ccc3c(c2)OCCO3)cc1	M5 antag 27.9
C[N+](C)(C)CCOC(=O)CCC(=O)OCC[N+](C)(C)C	none
CC(Sc1ccc(Cl)cc1)C(=O)Nc1ccc(S(=O)(=O)N2CCOCC2)cc1 (stereo not given)	M5 ag 38.8
C[C@]12CCC(=O)C=C1CCC1C2CC[C@@]2(C)C1CCC21OCCO1 (stereo not given in full)	none
COc1ccccc1N1CCN(C2CCCN(C(=O)CCC(C)=O)C2)CC1 (stereo not given)	none
Cc1noc(NS(=O)(=O)c2ccc(NC(=O)c3ccc(N4C(=O)c5ccccc5C4=O)cc3)cc2)c1C	CHRM5 PAM 19
Cc1c(NS(=O)(=O)c2cccc(C(=O)Nc3cccc(F)c3)c2)c(=O)n(-c2ccccc2)n1C	none
c1ccc(Cn2nnnc2-c2ccco2)cc1	CHRM4 PAM 37
N/C(=N\OC(=O)CSc1ccccc1)c1ccccn1	CHRM4 PAM 21.2
COc1ccc(-c2csc(NC(=O)Cc3ccccc3F)n2)cc1OC	CHRM4 antagonist 45
CC(C)(C)NC(=O)C(c1cccs1)N(Cc1ccc(F)cc1)C(=O)c1csnn1 (stereo not given)	M5 antag 37
